From ChEMBL document CHEMBL1122371, “Inhibition of renin by angiotensinogen peptide fragments containing the hydroxy amino acid residue 5-amino-3-hydroxy-7-methyloctanoic acid” (J Med Chem, 1983)

Columns and labels:
Renin = target: T1, Renin (Homo sapiens, UniProt P00797); assay: Inhibitory activity against human amniotic renin (competitive inhibition)
T1 sequence (P00797 whole entry): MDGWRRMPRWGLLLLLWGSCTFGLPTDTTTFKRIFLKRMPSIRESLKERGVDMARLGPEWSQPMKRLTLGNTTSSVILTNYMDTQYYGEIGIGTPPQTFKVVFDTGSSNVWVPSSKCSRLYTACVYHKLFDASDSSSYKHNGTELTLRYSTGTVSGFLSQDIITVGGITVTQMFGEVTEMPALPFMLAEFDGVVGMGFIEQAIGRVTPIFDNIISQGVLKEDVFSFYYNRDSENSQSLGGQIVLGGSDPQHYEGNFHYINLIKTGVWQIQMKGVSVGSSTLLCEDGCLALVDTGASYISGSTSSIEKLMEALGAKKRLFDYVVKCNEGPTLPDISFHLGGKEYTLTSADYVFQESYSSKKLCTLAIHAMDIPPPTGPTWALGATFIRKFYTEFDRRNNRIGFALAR
Summary of the method: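 Angiotensin I generation is reported as nmol/unit enzyme/min for hog kidney renin and nmol/mL/h for human amniotic renin. Points are means of three determinations. Lines are fitted by linear regression, and Ki is the −[I] at their intersection.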

Renin (Sus scrofa) = assay: Inhibitory activity against hog kidney renin (Non-competitive inhibition)

SMILES	Ki (Renin)	Ki (Renin (Sus scrofa))
COC(=O)[C@H](Cc1ccccc1)NC(=O)[C@@H](NC(=O)CC(O)CC(N)CC(C)C)C(C)C (some centres undefined)	95 µM	170 µM
COC(=O)[C@@H](Cc1ccccc1)NC(=O)[C@H](NC(=O)CC(O)CC(N)CC(C)C)C(C)C (some centres undefined)	1600 µM	1180 µM
